Source: ChEMBL document CHEMBL4406852, “Combating fluconazole-resistant fungi with novel β-azole-phenylacetone derivatives” (Eur J Med Chem, 2019)
Converted amounts (≈) assume the structure as drawn.

Assays:
Assay type in all cases: functional
Nakaseomyces glabratus = assay: Antifungal activity against Candida glabrata assessed as reduction in fungal growth incubated for 24 hrs by serial dilution method
Summary of the method: (§1)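 MIC by CLSI broth microdilution in RPMI 1640 buffered to pH 7.0 with MOPS. Compounds dissolved in DMSO and serially diluted to final 0.03–16 or 0.125–64 µg/mL. Inoculum 1–5 × 10^3 CFU/mL. Incubation 35 °C, 24 h. Drug-free growth and fungus-free blank controls. MIC is the lowest concentration preventing visible growth.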

Candida albicans [1] = assay: Antifungal activity against Candida albicans GIM 2.194 assessed as reduction in fungal growth incubated for 24 hrs by serial dilution method; conditions: GIM 2.194, 24 h; summary of the method: as §1
Candida tropicalis = assay: Antifungal activity against Candida tropicalis GIM 2.183 assessed as reduction in fungal growth incubated for 24 hrs by serial dilution method; conditions: GIM 2.183, 24 h; summary of the method: as §1
Candida albicans [2] = assay: Antifungal activity against Candida albicans SC5314 assessed as reduction in fungal growth incubated for 24 hrs by serial dilution method; conditions: SC5314, 24 h; summary of the method: as §1
Candida parapsilosis = assay: Antifungal activity against Candida parapsilosis GIM 2.190 assessed as reduction in fungal growth incubated for 24 hrs by serial dilution method; conditions: Lodderomyces parapsilosis, GIM 2.190, 24 h; summary of the method: as §1
Candida albicans [3] = assay: Antifungal activity against fluconazole-resistant Candida albicans 901 assessed as reduction in fungal growth incubated for 24 hrs by serial dilution method; conditions: Candida albicans, 901, 24 h
Summary of the method: (§2)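 Fluconazole-resistant C. albicans clinical isolates (17# and CaR from AIDS patients; 632, 901, 904 from clinic) tested by CLSI broth dilution MIC in RPMI 1640 buffered to pH 7.0 with MOPS. Compounds dissolved in DMSO, serially diluted to final 0.03–16 or 0.125–64 μg/mL; inoculum 1–5 × 10^3 CFU/mL; 35 °C, 24 h. MIC = lowest concentration inhibiting visible growth; fluconazole and itraconazole as controls.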

Candida albicans [4] = assay: Antifungal activity against fluconazole-resistant Candida albicans 17 assessed as reduction in fungal growth incubated for 24 hrs by serial dilution method; conditions: Candida albicans, 17, 24 h; summary of the method: as §2
Candida albicans [5] = assay: Antifungal activity against fluconazole-resistant Candida albicans 632 assessed as reduction in fungal growth incubated for 24 hrs by serial dilution method; conditions: Candida albicans, 632, 24 h; summary of the method: as §2
Candida albicans [6] = assay: Antifungal activity against fluconazole-resistant Candida albicans CaR assessed as reduction in fungal growth incubated for 24 hrs by serial dilution method; summary of the method: as §2
Candida albicans [7] = assay: Antifungal activity against fluconazole-resistant Candida albicans 904 assessed as reduction in fungal growth incubated for 24 hrs by serial dilution method; conditions: Candida albicans, 904, 24 h; summary of the method: as §2

Compound | MIC (Nakaseomyces glabratus) [µg/mL] | MIC (Candida albicans [1]) [µg/mL] | MIC (Candida tropicalis) [µg/mL] | MIC (Candida albicans [2]) [µg/mL] | MIC (Candida parapsilosis) [µg/mL] | MIC (Candida albicans [3]) [µg/mL] | MIC (Candida albicans [4]) [µg/mL] | MIC (Candida albicans [5]) [µg/mL] | MIC (Candida albicans [6]) [µg/mL] | MIC (Candida albicans [7]) [µg/mL]
O=C(NC(Cn1ccnc1)C(=O)c1ccccc1)c1ccc(-c2ccc(Cl)cc2)cc1 (stereo not drawn) | > 64 | > 16 | > 16 | 0.5 (≈ 1.16 µM) | > 64 | – | – | – | – | –
O=C(NC(Cn1ccnc1)C(=O)c1cccc(Cl)c1)c1ccc(-c2ccccc2)c(F)c1 (stereo not drawn) | 0.25 (≈ 0.558 µM) | 0.125 (≈ 0.279 µM) | 0.125 (≈ 0.279 µM) | 0.06 (≈ 0.134 µM) | 0.5 (≈ 1.12 µM) | 4 (≈ 8.93 µM) | > 64 | 4 (≈ 8.93 µM) | > 64 | 4 (≈ 8.93 µM)
O=C(NC(Cn1ccnc1)C(=O)c1ccccc1)c1ccc(-c2ccccc2Cl)cc1 (stereo not drawn) | 4 (≈ 9.3 µM) | > 16 | > 16 | 2 (≈ 4.65 µM) | > 64 | – | – | – | – | –
O=C(NC(Cn1ccnc1)C(=O)c1cccc(F)c1)c1ccc(-c2ccccc2)cc1F (stereo not drawn) | 2 (≈ 4.64 µM) | 0.5 (≈ 1.16 µM) | 0.5 (≈ 1.16 µM) | 0.125 (≈ 0.29 µM) | 0.5 (≈ 1.16 µM) | 2 (≈ 4.64 µM) | 4 (≈ 9.27 µM) | > 64 | 2 (≈ 4.64 µM) | 32 (≈ 74.2 µM)
O=C(NC(Cn1ccnc1)C(=O)c1ccc(Cl)cc1)c1ccc(-c2ccccc2)cc1 (stereo not drawn) | 0.5 (≈ 1.16 µM) | 0.125 (≈ 0.291 µM) | 0.06 (≈ 0.14 µM) | 0.06 (≈ 0.14 µM) | 0.25 (≈ 0.582 µM) | 2 (≈ 4.65 µM) | > 64 | 4 (≈ 9.3 µM) | > 64 | 2 (≈ 4.65 µM)
O=C(NC(Cn1cncn1)C(=O)c1ccccc1)c1ccc(-c2ccccc2)cc1 (stereo not drawn) | – | 2 (≈ 5.04 µM) | 1 (≈ 2.52 µM) | 0.25 (≈ 0.631 µM) | – | – | – | – | – | –
O=C(NC(Cn1ccnc1)C(=O)c1ccccc1)c1ccc(-c2ccccc2)cc1Cl (stereo not drawn) | > 64 | > 16 | > 16 | 8 (≈ 18.6 µM) | > 64 | – | – | – | – | –
CCC(C)n1ncn(-c2ccc(N3CCN(c4ccc(OCC5COC(Cn6cncn6)(c6ccc(Cl)cc6Cl)O5)cc4)CC3)cc2)c1=O (stereo not drawn) [ITRACONAZOLE] | 0.125 (≈ 0.177 µM) | 0.03 (≈ 0.0425 µM) | 0.03 (≈ 0.0425 µM) | 0.03 (≈ 0.0425 µM) | 0.125 (≈ 0.177 µM) | > 64 | 0.25 (≈ 0.354 µM) | > 64 | 0.25 (≈ 0.354 µM) | > 64
Cc1ccc(-c2ccc(C(=O)NC(Cn3ccnc3)C(=O)c3ccccc3)cc2)cc1 (stereo not drawn) | > 64 | > 16 | > 16 | 2 (≈ 4.88 µM) | > 64 | – | – | – | – | –
Cc1ccccc1-c1ccc(C(=O)NC(Cn2ccnc2)C(=O)c2ccccc2)cc1 (stereo not drawn) | > 64 | > 16 | > 16 | > 16 | > 64 | – | – | – | – | –
O=C(NC(Cn1ccnc1)C(=O)c1ccc(F)cc1)c1ccc(-c2ccccc2)c(F)c1 (stereo not drawn) | 0.5 (≈ 1.16 µM) | 0.25 (≈ 0.579 µM) | 0.25 (≈ 0.579 µM) | 0.06 (≈ 0.139 µM) | 0.25 (≈ 0.579 µM) | > 64 | > 64 | 4 (≈ 9.27 µM) | > 64 | 4 (≈ 9.27 µM)
O=C(NC(Cn1ccnc1)C(=O)c1ccc(F)cc1)c1ccc(-c2ccccc2)cc1 (stereo not drawn) | 0.5 (≈ 1.21 µM) | 0.25 (≈ 0.605 µM) | 0.25 (≈ 0.605 µM) | 0.06 (≈ 0.145 µM) | 0.25 (≈ 0.605 µM) | 1 (≈ 2.42 µM) | > 64 | 2 (≈ 4.84 µM) | > 64 | 2 (≈ 4.84 µM)
O=C(NC(Cn1ccnc1)C(=O)c1ccc(Cl)cc1)c1ccc(-c2ccccc2)cc1F (stereo not drawn) | 0.25 (≈ 0.558 µM) | 0.5 (≈ 1.12 µM) | 0.06 (≈ 0.134 µM) | 0.06 (≈ 0.134 µM) | 0.125 (≈ 0.279 µM) | > 64 | > 64 | > 64 | > 64 | 32 (≈ 71.4 µM)
O=C(NC(Cn1ccnc1)C(=O)c1ccccc1)c1ccc(-c2ccccc2)c(Cl)c1 (stereo not drawn) | > 64 | > 16 | > 16 | > 16 | > 64 | – | – | – | – | –
O=C(NC(Cn1ccnc1)C(=O)c1ccccc1)c1ccc(-c2ccc(F)cc2)cc1 (stereo not drawn) | > 64 | > 16 | 8 (≈ 19.3 µM) | 4 (≈ 9.67 µM) | > 64 | – | – | – | – | –
O=C(NC(Cn1ccnc1)C(=O)c1ccccc1)c1ccc(-c2ccccc2)c(F)c1 (stereo not drawn) | 0.25 (≈ 0.605 µM) | 0.125 (≈ 0.302 µM) | 0.06 (≈ 0.145 µM) | 0.06 (≈ 0.145 µM) | 0.125 (≈ 0.302 µM) | 0.25 (≈ 0.605 µM) | > 64 | 2 (≈ 4.84 µM) | > 64 | 2 (≈ 4.84 µM)
Cc1cc(-c2ccccc2)ccc1C(=O)NC(Cn1ccnc1)C(=O)c1ccccc1 (stereo not drawn) | > 64 | > 16 | > 16 | > 16 | > 64 | – | – | – | – | –
O=C(NC(Cn1ccnc1)C(=O)c1ccccc1F)c1ccc(-c2ccccc2)c(F)c1 (stereo not drawn) | > 64 | 0.5 (≈ 1.16 µM) | 4 (≈ 9.27 µM) | 0.5 (≈ 1.16 µM) | 2 (≈ 4.64 µM) | 0.25 (≈ 0.579 µM) | > 64 | 1 (≈ 2.32 µM) | > 64 | 0.25 (≈ 0.579 µM)
O=C(NC(Cn1ccnc1)C(=O)c1ccccc1)c1ccc(-c2ccccc2F)cc1 (stereo not drawn) | 1 (≈ 2.42 µM) | 1 (≈ 2.42 µM) | 0.25 (≈ 0.605 µM) | 0.5 (≈ 1.21 µM) | 2 (≈ 4.84 µM) | – | – | – | – | –
Cc1cccc(-c2ccc(C(=O)NC(Cn3ccnc3)C(=O)c3ccccc3)cc2)c1 (stereo not drawn) | > 64 | > 16 | > 16 | > 16 | > 64 | – | – | – | – | –
O=C(NC(Cn1ccnc1)C(=O)c1ccccc1)c1ccc(-c2cccc(F)c2)cc1 (stereo not drawn) | > 64 | 0.5 (≈ 1.21 µM) | 0.125 (≈ 0.302 µM) | 0.25 (≈ 0.605 µM) | 1 (≈ 2.42 µM) | – | – | – | – | –
Cc1cc(C(=O)NC(Cn2ccnc2)C(=O)c2ccccc2)ccc1-c1ccccc1 (stereo not drawn) | > 64 | > 16 | > 16 | > 16 | > 64 | – | – | – | – | –
O=C(NC(Cn1ccnc1)C(=O)c1ccccc1F)c1ccc(-c2ccccc2)cc1F (stereo not drawn) | > 64 | 1 (≈ 2.32 µM) | 1 (≈ 2.32 µM) | 0.5 (≈ 1.16 µM) | 1 (≈ 2.32 µM) | > 64 | 8 (≈ 18.5 µM) | 8 (≈ 18.5 µM) | 4 (≈ 9.27 µM) | 2 (≈ 4.64 µM)
O=C(NC(Cn1ccnc1)C(=O)c1ccccc1)c1ccc(-c2ccccc2)cc1 (stereo not drawn) | 0.25 (≈ 0.632 µM) | 0.125 (≈ 0.316 µM) | 0.06 (≈ 0.152 µM) | 0.06 (≈ 0.152 µM) | 0.125 (≈ 0.316 µM) | 0.5 (≈ 1.26 µM) | > 64 | 2 (≈ 5.06 µM) | > 64 | 1 (≈ 2.53 µM)
O=C(NC(Cn1ccnc1)C(=O)c1cccc(F)c1)c1ccc(-c2ccccc2)c(F)c1 (stereo not drawn) | 2 (≈ 4.64 µM) | 0.25 (≈ 0.579 µM) | 1 (≈ 2.32 µM) | 0.125 (≈ 0.29 µM) | 1 (≈ 2.32 µM) | 0.25 (≈ 0.579 µM) | > 64 | 1 (≈ 2.32 µM) | > 64 | 0.5 (≈ 1.16 µM)
O=C(NC(Cn1ccnc1)C(=O)c1ccccc1)c1ccc(-c2ccccc2)cc1F (stereo not drawn) | 0.5 (≈ 1.21 µM) | 0.25 (≈ 0.605 µM) | 0.06 (≈ 0.145 µM) | 0.125 (≈ 0.302 µM) | 0.125 (≈ 0.302 µM) | > 64 | 2 (≈ 4.84 µM) | 32 (≈ 77.4 µM) | 4 (≈ 9.67 µM) | 8 (≈ 19.3 µM)
O=C(NC(Cn1ccnc1)C(=O)c1cccc(Cl)c1)c1ccc(-c2ccccc2)cc1F (stereo not drawn) | 0.25 (≈ 0.558 µM) | 0.125 (≈ 0.279 µM) | 0.03 (≈ 0.067 µM) | 0.06 (≈ 0.134 µM) | 0.125 (≈ 0.279 µM) | > 64 | > 64 | > 64 | > 64 | > 64
Cc1ccc(C(=O)C(Cn2ccnc2)NC(=O)c2ccc(-c3ccccc3)cc2)cc1 (stereo not drawn) | 0.25 (≈ 0.611 µM) | 0.125 (≈ 0.305 µM) | 0.03 (≈ 0.0733 µM) | 0.06 (≈ 0.147 µM) | 0.5 (≈ 1.22 µM) | 16 (≈ 39.1 µM) | > 64 | > 64 | > 64 | 32 (≈ 78.1 µM)
O=C(NC(Cn1ccnc1)C(=O)c1cccc(F)c1)c1ccc(-c2ccccc2)cc1 (stereo not drawn) | 1 (≈ 2.42 µM) | 0.125 (≈ 0.302 µM) | 0.25 (≈ 0.605 µM) | 0.06 (≈ 0.145 µM) | 0.5 (≈ 1.21 µM) | 0.25 (≈ 0.605 µM) | > 64 | 1 (≈ 2.42 µM) | > 64 | 0.5 (≈ 1.21 µM)
O=C(NC(Cn1ccnc1)C(=O)c1ccc(Cl)cc1)c1ccc(-c2ccccc2)c(F)c1 (stereo not drawn) | 0.5 (≈ 1.12 µM) | 0.5 (≈ 1.12 µM) | 0.06 (≈ 0.134 µM) | 0.06 (≈ 0.134 µM) | 1 (≈ 2.23 µM) | > 64 | > 64 | > 64 | > 64 | > 64
